The source of these data is ChEMBL document CHEMBL1128716, “4,5-Dihydro-3-(methanesulfonamidophenyl)-1-phenyl-1H-2,4-benzodiazepines: a novel class III antiarrhythmic agents” (J Med Chem, 1995).

The species entered for experiment [1] is Oryctolagus cuniculus. Description: In vitro concentration at which cardiac refractoriness in rabbit is increased by 20 ms. It is filed as functional. Conditions: Heart. In short, it runs like this:
(§1)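 Isolated hearts stimulated at twice threshold (1 mA minimum), equilibrated 45 min. ERP determined by scanning diastole with a single premature stimulus after 15 min at each of five cumulative concentrations. EC20 is the concentration raising ERP by 20 ms, estimated by linear regression of concentration–response data, in nM; n = 3–5 hearts.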

Experiment [2] concerns the target Sodium channel protein type 5 subunit alpha (Homo sapiens, UniProt Q14524). Description: Blockade of Na+ current in frog oocytes expressing human cardiac sodium channel (HH1). Format: cell-based, Oocyte. In short, it runs like this:
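HH1 transcripts injected into Xenopus laevis oocytes, incubated at room temperature 24–72 h. Two-microelectrode voltage clamp (3 M KCl electrodes), bath NaCl 140, KCl 2, CaCl2 1.8, MgCl2 1, HEPES 5 mM, pH 7.5, 21–23 °C. Holding −100 mV; peak current at the I–V maximum measured before and after test agent; IC50 in μM.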

Experiment [3] concerns Canis familiaris. Description: Maximum increase in ERP(ms) after oral dose of the compound( 0.3 mg/kg) in mongrel dogs at a basic cycle length of 400 ms. Format: functional, Canis lupus familiaris. In short, it runs like this: (§2)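 Conscious instrumented dogs, at least 7 days after surgery, suspended in slings during normal sinus rhythm. After three baseline ERP measurements, 0.3 mg/kg given orally by gastric lavage. ERP taken every 15 min for 3 h with pacing at basic cycle lengths of 500, 400 and 250 ms. Value is the maximum ERP increase over that interval, mean ± SEM.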

The subject of experiment [4] is Canis familiaris. Nature of the experiment: Maximum increase in ERP(ms) after oral dose of the compound( 0.3 mg/kg) in mongrel dogs at a basic cycle length of 500 ms. Format: functional, Canis lupus familiaris. In short, it runs like this: as §2
The nature of experiment [5]: (§3) Displacement of [3H]BTX from sodium channel. Also noted: species or system Canis lupus familiaris. In short, it runs like this:
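Canine cardiac sarcolemma vesicles (50 μg protein) incubated with 5 nM [3H]BTX-B, 60 min at 37 °C, triplicate. Nonspecific binding with 0.3 mM veratridine. Filtration read-out; IC50 in μM.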

Experiment [6] in a line: Displacement of [3H]D-888 from canine cardiac calcium channel. Format: tissue-based, Canis lupus familiaris, Heart. In short, it runs like this:
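Canine cardiac sarcolemma vesicles (50 μg protein) with 5 nM [3H]D888 in 50 mM Tris-HCl pH 7.4, 0.1% BSA, 90 min at 25 °C, triplicate. Nonspecific binding defined with 31.6 μM (S)-verapamil. Bound ligand collected by filtration on polyethylenimine-treated filters; IC50 in μM.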

Experiment [7] relates to Canis familiaris. Nature of the experiment: Maximum increase in ERP(ms) after oral dose of the compound( 0.3 mg/kg) in mongrel dogs at a basic cycle length of 250 ms. Format: functional, Canis lupus familiaris. Summed up:
as §2

Experiment [8] in a line: as §3.
Experiment [9] concerns Canis familiaris. Nature of the experiment: Maximum increase in ERP(ms) after oral dose of the compound( 0.3 mg/kg) in mongrel dogs at a basic cycle […]. It is filed as functional, Canis lupus familiaris. Summed up: as §2
The species named for experiment [10] is Oryctolagus cuniculus. Description: In vitro concentration at which cardiac refractoriness in rabbit (ERP-effective refractory period) is increased by 20 ms; inactive at 1000. It is filed as functional. Conditions: Heart. Summed up: as §1
In experiment [11] the test system is Canis familiaris. Nature of the experiment: The orally dosed values in animals (0.3 mg/kg) represent the maximum increase in ERP observed over a 3 hour interval. Pacing was done at basic cycle lengths of 500 ms. Format: functional, Canis lupus familiaris. In short, it runs like this: as §2
For experiment [12], the system named is Canis familiaris. Nature of the experiment: Prolongation of ERP(effective refractory […]) in mongrel dogs over a 3 hour interval following oral administration (0.3 mg/kg), pacing at a basic cycle length of 400 ms. Format: functional, Canis lupus familiaris. Summed up: as §2
Experiment [13] concerns Canis familiaris. Description: Prolongation of ERP(effective refractory […]) in mongrel dogs over a 3 hour interval following oral administration (0.3 mg/kg), pacing at a basic cycle length of 250 ms. It is filed as functional, Canis lupus familiaris. Summed up:
as §2

Activity calls are given as the source filed them.

Chain of Sodium channel protein type 5 subunit alpha (Q14524 whole entry): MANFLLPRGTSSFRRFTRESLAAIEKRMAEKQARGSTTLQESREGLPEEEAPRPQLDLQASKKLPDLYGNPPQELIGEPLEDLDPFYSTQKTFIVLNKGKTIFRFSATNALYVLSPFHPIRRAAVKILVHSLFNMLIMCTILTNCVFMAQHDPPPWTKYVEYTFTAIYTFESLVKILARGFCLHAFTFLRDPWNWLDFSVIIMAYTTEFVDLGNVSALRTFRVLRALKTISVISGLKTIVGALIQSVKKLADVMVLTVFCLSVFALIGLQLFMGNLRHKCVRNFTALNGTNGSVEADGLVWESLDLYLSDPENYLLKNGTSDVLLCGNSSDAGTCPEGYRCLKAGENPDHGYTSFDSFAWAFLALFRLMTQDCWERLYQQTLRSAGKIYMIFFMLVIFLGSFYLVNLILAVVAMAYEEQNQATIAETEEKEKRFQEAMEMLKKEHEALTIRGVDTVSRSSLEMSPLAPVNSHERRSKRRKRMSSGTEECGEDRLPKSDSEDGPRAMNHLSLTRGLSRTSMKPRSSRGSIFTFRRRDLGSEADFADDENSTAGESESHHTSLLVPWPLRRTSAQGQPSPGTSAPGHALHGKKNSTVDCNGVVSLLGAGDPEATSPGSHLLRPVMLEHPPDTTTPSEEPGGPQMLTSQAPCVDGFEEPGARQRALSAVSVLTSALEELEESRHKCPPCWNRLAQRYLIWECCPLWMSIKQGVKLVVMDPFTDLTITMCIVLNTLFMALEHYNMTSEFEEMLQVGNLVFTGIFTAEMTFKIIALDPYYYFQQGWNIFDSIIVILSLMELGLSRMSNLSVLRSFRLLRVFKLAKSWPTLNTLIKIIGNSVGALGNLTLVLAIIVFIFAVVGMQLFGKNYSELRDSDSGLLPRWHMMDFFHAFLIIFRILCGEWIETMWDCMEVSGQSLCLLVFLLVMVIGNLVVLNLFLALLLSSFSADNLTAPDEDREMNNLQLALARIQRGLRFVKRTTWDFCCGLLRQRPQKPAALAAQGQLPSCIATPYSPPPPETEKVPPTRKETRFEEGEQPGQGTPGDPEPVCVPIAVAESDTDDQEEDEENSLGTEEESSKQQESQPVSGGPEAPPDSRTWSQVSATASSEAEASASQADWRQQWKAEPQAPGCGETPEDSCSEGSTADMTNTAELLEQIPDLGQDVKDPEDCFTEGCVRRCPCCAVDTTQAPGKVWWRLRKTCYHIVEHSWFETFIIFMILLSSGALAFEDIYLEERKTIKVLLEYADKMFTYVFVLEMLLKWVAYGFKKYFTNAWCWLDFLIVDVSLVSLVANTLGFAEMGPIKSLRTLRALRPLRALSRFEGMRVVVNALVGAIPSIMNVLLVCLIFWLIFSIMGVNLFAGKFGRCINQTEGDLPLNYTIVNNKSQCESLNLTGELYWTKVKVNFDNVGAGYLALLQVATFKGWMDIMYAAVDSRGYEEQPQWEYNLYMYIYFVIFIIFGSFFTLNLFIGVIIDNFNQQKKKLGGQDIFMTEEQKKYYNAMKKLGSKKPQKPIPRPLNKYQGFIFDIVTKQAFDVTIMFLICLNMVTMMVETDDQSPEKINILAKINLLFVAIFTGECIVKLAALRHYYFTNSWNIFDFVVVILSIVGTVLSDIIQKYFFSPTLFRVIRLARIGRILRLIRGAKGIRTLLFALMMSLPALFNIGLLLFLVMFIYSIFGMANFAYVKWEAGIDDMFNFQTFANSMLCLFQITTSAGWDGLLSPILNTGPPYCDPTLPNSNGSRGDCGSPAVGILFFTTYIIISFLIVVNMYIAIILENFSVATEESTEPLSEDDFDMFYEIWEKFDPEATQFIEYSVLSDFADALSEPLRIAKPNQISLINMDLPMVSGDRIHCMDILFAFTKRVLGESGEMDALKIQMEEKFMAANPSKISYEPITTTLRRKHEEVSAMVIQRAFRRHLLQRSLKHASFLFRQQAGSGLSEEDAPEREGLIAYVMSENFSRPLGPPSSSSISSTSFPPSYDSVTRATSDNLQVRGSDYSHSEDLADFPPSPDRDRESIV

Compound `CN1Cc2ccccc2C(c2ccc(NS(C)(=O)=O)cc2)N=C1OCc1ccc(NS(C)(=O)=O)cc1` (centres undefined) came in with an EC20 in the experiment listed under Oryctolagus cuniculus [1] of 0.14 µM.
For `CN1Cc2ccccc2[C@@H](c2ccc(F)cc2F)N=C1CCc1ccc(NS(C)(=O)=O)cc1.Cl`, the IC50 in [2] was greater than 100 µM; in [5], 2.5 µM; in experiment [6], 1.1 µM. The ERP observations was 33 with Canis familiaris [3], 33 in the experiment with Canis familiaris [4] and 22 in the experiment with Canis familiaris [7]. In addition, it took 0.008 µM to reach the 20% level in the experiment filed under Oryctolagus cuniculus [1] (EC20).
The compound `CN1Cc2ccccc2C(c2ccc(F)cc2F)N=C1CCc1ccc(NS(C)(=O)=O)cc1` (centres undefined) yielded an EC20 in the experiment listed under Oryctolagus cuniculus [1] of 0.004 µM.
Consider `CN1Cc2ccccc2[C@@H](c2ccccc2)N=C1OCc1ccc(NS(C)(=O)=O)cc1.O=C(O)/C=C/C(=O)O`, for which the IC50 in experiment [2] came out at 126 µM; in experiment [8], 5.2 µM. Further, the figures for the ERP in the experiment on Canis familiaris [3], in the experiment on Canis familiaris [4] and with Canis familiaris [7] were 36 ms, 40 ms and 31 ms, respectively. Also, in the experiment filed under Oryctolagus cuniculus [1], the EC20 worked out at 0.0015 µM.
`CN1Cc2ccccc2C(c2ccc(Cl)c(Cl)c2)N=C1OCc1ccc(NS(C)(=O)=O)cc1` (centres undefined) had an EC20 in the experiment listed under Oryctolagus cuniculus [1] of 0.002 µM.
The same measure, in the same setting: the same measure for `COc1ccc(C2N=C(OCc3ccc(NS(C)(=O)=O)cc3)N(C)Cc3ccccc32)cc1` (centres undefined): 0.004 µM.
Regarding `CSc1ccc([C@H]2N=C(OCc3ccc(NS(C)(=O)=O)cc3)N(C)Cc3ccccc32)cc1.Cl`, the ERP observations is 33 with Canis familiaris [3], 33 in the experiment on Canis familiaris [4] and 28 in the experiment with Canis familiaris [7]. Moreover, the IC50 amounted to 1 µM in experiment [5] and 0.7 µM in experiment [6]. The same compound gave an EC20 in the experiment filed under Oryctolagus cuniculus [1] of 0.007 µM.
Take `CSc1ccc([C@@H]2N=C(OCc3ccc(NS(C)(=O)=O)cc3)N(C)Cc3ccccc32)cc1.Cl`: the results for the IC50 in [2], in experiment [5] and in [6] were greater than 30 µM, 3 µM and 1.1 µM, respectively. The ERP observations in the experiment on Canis familiaris [4] is listed as 28; in the experiment on Canis familiaris [9], 20; in the experiment on Canis familiaris [7], 11. This compound also registered an EC20 in the experiment listed under Oryctolagus cuniculus [1] of 0.008 µM.
As to `CN1Cc2ccccc2C(c2ccc(NS(C)(=O)=O)cc2)N=C1CCc1ccc(NS(C)(=O)=O)cc1` (centres undefined), the EC20 result in the experiment listed under Oryctolagus cuniculus [10] was “inactive”.
Take `CN1Cc2ccccc2C(c2ccccc2)N=C1CCc1ccc(NS(C)(=O)=O)cc1` (centres undefined): in the experiment listed under Oryctolagus cuniculus [1], the EC20 was 0.02 µM.
`CN(CCOc1ccc(NS(C)(=O)=O)cc1)CCc1ccc(NS(C)(=O)=O)cc1` [DOFETILIDE]: the ERP observations with Canis familiaris [11] is recorded as 30; in the experiment with Canis familiaris [12], 28; in the experiment with Canis familiaris [13], 21. The compound also yielded an EC20 in the experiment filed under Oryctolagus cuniculus [1] of 0.002 µM.
`CN1Cc2ccccc2[C@@H](c2ccc(Cl)cc2)N=C1OCc1ccc(NS(C)(=O)=O)cc1` had an EC20 in the experiment filed under Oryctolagus cuniculus [1] of 0.002 µM.
Compound `CCS(=O)(=O)Nc1ccc(CCC2=NC(c3ccccc3)c3ccccc3CN2C)cc1` (centres undefined) registered an EC20 in the experiment listed under Oryctolagus cuniculus [1] of 0.1 µM.
As for `CN1Cc2ccccc2[C@H](c2ccccc2)N=C1OCc1ccc(NS(C)(=O)=O)cc1.O=C(O)/C=C/C(=O)O`, the IC50 in experiment [2] is greater than 30 µM; in experiment [5], 6.9 µM; in experiment [6] it was 0.9 µM. Also, the ERP observations with Canis familiaris [3] was found to be 20; in the experiment on Canis familiaris [4] it was 18; in the experiment with Canis familiaris [7], 18. This compound also gave an EC20 in the experiment listed under Oryctolagus cuniculus [1] of 0.004 µM.
`CN1Cc2ccccc2C(c2ccccc2)N=C1CCc1ccccc1` (centres undefined) registered an EC20 in the experiment listed under Oryctolagus cuniculus [1] of 0.06 µM.
`CN1Cc2ccccc2[C@H](c2ccc(F)cc2F)N=C1CCc1ccc(NS(C)(=O)=O)cc1.Cl`: the results for the IC50 in experiment [2], in [5] and in experiment [6] were greater than 100 µM, 3.6 µM and 0.5 µM, respectively. In addition, the ERP observations in the experiment with Canis familiaris [3] is on record as 27; in the experiment with Canis familiaris [4], 28; in the experiment with Canis familiaris [7], 21. This compound displayed an EC20 in the experiment filed under Oryctolagus cuniculus [1] of 0.007 µM.
As for `CN1Cc2ccc(NS(C)(=O)=O)cc2C(c2ccccc2)N=C1CCc1ccccc1` (centres undefined), the 20% effect level in the experiment filed under Oryctolagus cuniculus [1] (EC20) was put at 0.655 µM.
The same measure, in the same setting: the same measure for `CN1Cc2ccccc2C(c2ccccc2)N=C1CCc1ccccc1NS(C)(=O)=O` (centres undefined): 0.5 µM; for `CSc1ccc(C2N=C(OCc3ccc(NS(C)(=O)=O)cc3)N(C)Cc3ccccc32)cc1` (centres undefined): 0.004 µM; for `CN1Cc2ccccc2C(c2ccc(Cl)cc2)N=C1SCc1ccc(NS(C)(=O)=O)cc1` (centres undefined): 0.0055 µM.
The compound `CN1Cc2ccccc2C(c2ccc(NS(C)(=O)=O)cc2)N=C1CCc1ccccc1` (centres undefined) registered an EC20 in the experiment filed under Oryctolagus cuniculus [1] of 0.78 µM.
On the same count and under the same terms, next, `CN1Cc2ccccc2C(c2ccc(Cl)cc2)N=C1OCc1ccc(NS(C)(=O)=O)cc1` (centres undefined): 0.003 µM; `CN1Cc2ccccc2C(c2ccc(Cl)cc2)N=C1CCc1ccc(NS(C)(=O)=O)cc1` (centres undefined): 0.01 µM.
The same measure, in the same setting: next, `CN1Cc2ccccc2[C@H](c2ccc(Cl)cc2)N=C1OCc1ccc(NS(C)(=O)=O)cc1`: 0.004 µM; `CN1Cc2ccccc2C(c2ccccc2)N=C1CCc1ccc(NS(=O)(=O)C(F)(F)F)cc1` (centres undefined): 0.52 µM.
Consider `CN1Cc2ccccc2C(c2ccccc2)N=C1OCc1ccc(NS(C)(=O)=O)cc1` (centres undefined), for which, in the experiment listed under Oryctolagus cuniculus [1], the EC20 amounted to 0.006 µM.
As for `CN1Cc2c(NS(C)(=O)=O)cccc2C(c2ccccc2)N=C1CCc1ccccc1` (centres undefined), the EC20 entry in the experiment filed under Oryctolagus cuniculus [10] is “inactive”.
